The source made the active and inactive calls. No cut-off for these calls is given here.
Key:
[1] = Inhibition of actin-activated rabbit skeletal muscle myosin 2 assessed as phosphate level incubated for 6 to 24 mins by spectrophotometric method; set-up: species or system Oryctolagus cuniculus
How it was run: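 Actin-activated ATPase run at 30 °C in assay buffer with 32 µM actin and 2 mM ATP. Phosphate production followed over time by absorbance in stopped-time format. IC50 from four-parameter logistic fit. N is the number of fully independent titrations.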

Mus musculus [2] = species: Mus musculus; assay: Inhibition of C57Bl6 mouse skeletal muscle myosin assessed as inhibition of phrenic nerve stimulation-induced contraction in mouse diaphragm at 100 uM relative to control
How it was run: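 Mouse phrenic nerve-hemidiaphragm preparation used ex vivo. Muscle contraction evoked by phrenic nerve stimulation, recorded with and without compound.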

Mus musculus [3] = species: Mus musculus; assay: Inhibition of C57Bl6 mouse […] assessed as reduction in action potential in mouse diaphragm at 100 uM
[4] = Selectivity ratio of IC50 for actin-activated bovine heart muscle myosin 2 to IC50 for actin-activated rabbit skeletal muscle myosin 2
[5] = Competitive binding affinity to skeletal myosin S1 (unknown origin) assessed as reduction in Blebbistatin-induced fluorescence intensity incubated for 1 hr by fluorescence based assay; set-up: species or system Homo sapiens
[6] = Kinetic solubility in pH 7.4 PBS incubated for 1 hr; format: physicochemical; settings: for Kinetic_solubility: buffer, pH 7.4, 1 h
HL-60 = assay: Cytotoxicity against human HL-60 cells assessed as reduction in cell viability incubated for 48 hrs by hemocytometer based trypan-blue exclusion assay; settings: HL-60, 48 h
[7] = Half life in pH 7.4 PBS at 100 uM by UV-VIS spectroscopic method; format: physicochemical
[8] = Inhibition of rabbit skeletal muscle myosin 2 assessed as reduction in actin-sliding velocity incubated for 1 min by inverted microscopic analysis; set-up: species or system Oryctolagus cuniculus
How it was run: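 In vitro motility assay at 30 °C with skeletal myosin loaded at 100 µg mL-1 on a coverslip. Fluorescent actin filament sliding velocity recorded across compound concentrations. IC50 obtained by curve fit.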

[9] = Inhibition of actin-activated rabbit skeletal muscle myosin 2; set-up: species or system Oryctolagus cuniculus
[10] = Binding affinity to skeletal myosin S1 (unknown origin) assessed as fluorescence intensity in presence of ATP; set-up: species or system Homo sapiens
How it was run: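 Skeletal myosin S1 binding read by fluorescence of 2 µM blebbistatin probe (λex 440 nm, em 560 nm) in assay buffer with 1 mM ATP at 22-25 °C. Signal without S1 was subtracted and normalised to Fmax. Direct Kd came from S1 titration fit to a quadratic single-site equation. Competition used 1 µM S1 and 1 hr incubation with analog; IC50 from a four-parameter fit was converted to Ki. N = 1.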

SMILES	IC50 [1] [µM]	inhibition (Mus musculus [2]) [%]	inhibition (Mus musculus [3])	Ratio IC50 [4]	other results
C/C(=N\C(C)C)c1c(O)c2ccccc2oc1=O	≥ 100	94	Active		
C/C(=N\CC1CCCCC1)c1c(O)c2ccccc2[nH]c1=O	≥ 100	72	Active		
C/C(=N\Cc1cccnc1)c1c(O)c2ccccc2oc1=O	3			5.6	
C/C(=N\Cc1ccccc1)c1c(O)c2ccccc2oc1=O	0.8			9.1	IC50 [5]: 5.3 µM; Ki [5]: 0.8 µM; Kinetic_solubility [6]: 103 µM; IC50 (HL-60): 801 µM
C/C(=N\C(C)C)c1c(O)c2ccccc2[nH]c1=O	≥ 100	18			
CCC(C)/N=C(\C)c1c(O)c2ccccc2[nH]c1=O (configuration not stated)	≥ 100	98	Active		
CC/C(=N\Cc1ccccc1)c1c(O)c2ccccc2oc1=O	≥ 100				
C/C(=N\Cc1ccccc1)c1c(O)c2cc([N+](=O)[O-])ccc2oc1=O	≥ 100				
C/C(=N\Cc1ccc(C)cc1)c1c(O)c2ccccc2oc1=O	0.8			9.9	
CCCC/N=C(\C)c1c(O)c2ccccc2[nH]c1=O	≥ 100	48			
CCC/C(=N\Cc1ccccc1)c1c(O)c2ccccc2oc1=O	≥ 100				
CCCCC/N=C(\C)c1c(O)c2ccccc2oc1=O	2			3.3	
C/C(=N\Nc1ccccc1)c1c(O)c2ccccc2oc1=O	2			13.5	
C/N=C(\C)c1c(O)c2ccccc2oc1=O	≥ 100	80	Active		IC50 (HL-60): 408 µM
CCC/N=C(\C)c1c(O)c2ccccc2oc1=O	31			1.7	
C/C(=N\Cc1ccccc1)c1c(O)c2ccccc2[nH]c1=O	≥ 100	16			
CCC(C)/N=C(\C)c1c(O)c2ccccc2oc1=O (configuration not stated)	≥ 100	21			
CCCCC/N=C(\C)c1c(O)c2ccccc2[nH]c1=O	≥ 100	99	Active		

SMILES	IC50 [1] [µM]	inhibition (Mus musculus [2]) [%]	inhibition (Mus musculus [3])	Ratio IC50 [4]	other results
CC(=N)c1c(O)c2ccccc2oc1=O	≥ 100	73	Active		
C/C(=N\CCO)c1c(O)c2ccccc2oc1=O	92	87	Active	1	IC50 (HL-60): 590 µM
CC/N=C(\C)c1c(O)c2ccccc2oc1=O	47			2.1	
C/C(=N\Cc1ccncc1)c1c(O)c2ccccc2oc1=O	8.5	98	inactive	> 12	solubility kinetic at 1 h ([6]; PBS, pH 7.4, read-out: Kinetic_solubility): > 400 µM; half-life at 100 µM [7]: 84 h
CCCCCC/N=C(\C)c1c(O)c2ccccc2oc1=O	1.2			2.4	
CCC/N=C(\C)c1c(O)c2ccccc2[nH]c1=O	≥ 100	41			
C/C(=N\Cc1cccc(C)c1)c1c(O)c2ccccc2oc1=O	10			0.5	
C/C(=N\Cc1ccccc1C)c1c(O)c2ccccc2oc1=O	≥ 100				
CCCC/N=C(\C)c1c(O)c2ccccc2oc1=O	2.1	96	inactive	2.8	IC50 [8]: 2.8 µM; Kinetic_solubility [6]: 607 µM
C/C(=N\CC(C)C)c1c(O)c2ccccc2[nH]c1=O	≥ 100	71	Active		
C/C(=N\CCO)c1c(O)c2ccccc2[nH]c1=O	≥ 100	94	Active		
CCCC/N=C(\C)c1c(O)c2ccccc2n(C)c1=O	≥ 100				
C/C(=N\OCc1ccccc1)c1c(O)c2ccccc2oc1=O	≥ 100				
CCCCC/N=C(\C)c1c(O)c2cc([N+](=O)[O-])ccc2oc1=O	≥ 100				
Cc1ccc2c(c1)C(=O)[C@]1(O)CCN(c3ccccc3)C1=N2	0.5	99	Active		IC50 [9]: 0.01 µM; Kd [10]: 0.4 µM
C/C(=N\Cc1ccccn1)c1c(O)c2ccccc2oc1=O	6.8	86	Active	3.2	
C/C(=N\CCCO)c1c(O)c2ccccc2oc1=O	31	72	Active	1.2	
C/C(=N\CC(C)C)c1c(O)c2ccccc2oc1=O	≥ 100	22		< 0.34	
